From PubChem BioAssay
Sampled rows, rich in hits. Any-hit rate of the full collection: about 5.1%.
STAT3 blocker: IL-6 driven STAT3 reporter inhibitors, primary screen, U3A cells, luciferase, luminescence, MLSCN library; IL-6 STAT3-luciferase reporter; host cell line lacks STAT1; inhibition, % at 5.5 µM; hit rate 0.89% among 190,000; AID 862, 2007;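 active = inhibition above the mean inhibition across all screened compounds plus 3 SD, cut at about 44% in these data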;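 also: 0% = DMSO only wells and 100% = 100 µM nifuroxazide control wells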
NF-kB expr up: activators of NF-kB expression in neurons, primary screen, cell-based, HTS | human neuronal cells, NF-kB reporter expression; active compounds read high | hit rate 1.6% among 190,000 | fold change at 12.5 µM; in the data active = fold change above about 3.3
STAT1 blocker: STAT1 signaling inhibitors, primary screen, cell-based, HTS, luciferase reporter | NIH 3T3 STAT1-luciferase reporter, IFN-gamma, luminescence | inhibition, % at 5.5 µM | AID 920, 2007 | hit rate 0.35% among 200,000;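 active = inhibition above a set limit, the mean inhibition across all tested compounds plus 3 SD, cut at about 34% in these data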;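 also: 0% = IFN-gamma with DMSO and 100% = IFN-gamma with 300 µM nifuroxazide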
STAT1 activator: STAT1 signaling activators, primary screen, cell-based, HTS, luciferase reporter; NIH 3T3 STAT1-luciferase reporter, IFN-gamma, luminescence; 100% = IFN-gamma alone, no compound; activation (% of control), % at 5.5 µM; hit rate 2.6% among 200,000;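 active = activation above the screen-wide mean activation plus 3 SD, cut at about 130% in these data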;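 also: raw ratio to IFN-gamma control signal so 100% means no change and 0% no light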
STAT3 act: IL-6 driven STAT3 reporter potentiators, primary screen, U3A cells, luciferase, luminescence, MLSCN library | IL-6 STAT3-luciferase reporter; 100% = signal with IL-6 EC80 alone | activation (% of control), % at 5.6 µM | hit rate 0.91% among 190,000;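 active = activation above the screen-wide mean of compound activation plus 3 SD, cut at about 130% in these data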;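 also: 0% = background luminescence of wells with medium and substrate only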
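Material: STAT3-luciferase reporter U3A cells; Probe or stimulus: IL-6 (33 ng/mL); Incubation: compound pre-incubation 1 h before IL-6, then 6 h stimulation at 37 °C; Technique: luminescence from STAT3-driven luciferase reporter; Evaluation: % activation versus median of IL-6-stimulated wells; Controls: IL-6-only high control.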
APP 5'UTR act: activators of APP 5'UTR luciferase reporter, primary screen, SH-SY5Y cells | SH-SY5Y APP 5'UTR luciferase reporter, luminescence; zero percent = DMSO vehicle wells | activation, % at 2 µM | hit rate 1% among 190,000;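 active = activation above a set limit, based on mean plus 3 SD of controls, cut at about 140% in these data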
* marks the source's active call; other numbers are inactive results; . = no result shown.

SMILES | STAT3 blocker | NF-kB expr up | STAT1 blocker | STAT1 activator | STAT3 act | APP 5'UTR act
c1ccc(-c2noc(CN3CCN(c4cnccn4)CC3)n2)cc1 | -6.8 | . | -7.5 | 105.0 | 110.6 | 9.4
Cc1cc(C)nc(NC(N)=NCCc2c[nH]c3ccccc23)n1 | 45.9* | 0.76 | 36.8* | 65.8 | 63.4 | -1.7
COCCCNC(=O)CCCCCNS(=O)(=O)c1ccc(Br)cc1 | 3.1 | 1.37 | 7.2 | 93.9 | 98.0 | 8.7
COc1ccc(CN(C(=O)Cn2nnc(-c3ccc(C)o3)n2)C(C(=O)NCC2CCCO2)c2ccco2)cc1 (configuration not stated) | 3.1 | 0.87 | -2.8 | 100.8 | 99.3 | -10.5
CC(C(=O)O)N1C(=O)C2C3CC(C2C1=O)C1C(c2ccccc2)c2sc(=O)[nH]c2SC31 (configuration not stated) | -2.4 | 1.31 | -3.0 | 102.6 | 99.8 | 0.3
CC(C)=CC[N+]1(C)CCCCC1 | 6.2 | 0.96 | 1.4 | 98.7 | 93.6 | 7.9
CCN(CC)C(=O)COc1ccc2oc(-c3ccco3)cc(=O)c2c1 | 16.8 | 1.35 | -20.6 | 117.8 | 94.6 | 21.3
COc1ccc(N(CC(=O)Nc2ccc(S(=O)(=O)N3CCOCC3)cc2)S(=O)(=O)c2ccc(F)cc2)cc1 | 5.9 | 0.55 | -10.3 | 108.5 | 105.3 | -0.1
O=c1c(N=Nc2ccc(O)cc2)c(-c2ccccc2)[nH]n1-c1ccc([N+](=O)[O-])cc1 | 25.6 | 0.92 | 1.4 | 98.3 | 81.8 | -20.1
O=c1cc(-c2ccc(F)cc2F)[nH]c2ccccc12 | -0.3 | 1.26 | -2.3 | 102.1 | 97.9 | -0.5
NC(=O)CSc1nnc(-c2cc(-c3ccc(Cl)cc3)nc3ccccc23)o1 | 18.5 | . | -8.1 | 105.6 | 88.1 | -12.9
COc1ccc2c(c1)C1=NN(/C(C)=C/C(C)=O)C(c3ccc(F)cc3)C1CC2 (configuration not stated) | -41.5 | 1.71 | -8.8 | 107.8 | 131.7 | 38.1
Cc1nc2ccccc2nc(C)c1=NO | -8.5 | 1.17 | -41.5 | 138.0* | 111.2 | 52.2
FC(F)(F)c1cnc(-c2cnc(-c3ccncc3)nc2)c(Cl)c1 | 21.3 | 0.7 | -45.1 | 140.4* | 85.1 | 58.0
Cc1ccc(NC(=O)c2cnccn2)cc1 | 18.4 | 2.15 | -39.6 | 133.8* | 89.1 | 42.6
CC(Cl)C(=O)Nc1ccccc1C#N (configuration not stated) | 17.4 | 1.11 | 7.0 | 93.9 | 87.6 | -2.8
COc1ccc(-c2noc(-c3ccccc3Cl)n2)cc1OC | -6.7 | 4.89* | -46.5 | 143.0* | 109.1 | 125.4
O=C(N/N=C/c1ccc(Br)s1)Nc1ccccc1 | 19.3 | 1.73 | -32.6 | 130.2* | 87.5 | 21.4
CCOC(=O)c1c(C)[nH]c(C(=O)N/N=C\c2ccccc2Cl)c1C | 22.1 | 0.84 | 9.6 | 91.3 | 80.3 | 1.8
COc1ccc2[nH]c(=O)c(CNc3ccccc3)cc2c1 | -26.3 | 1.25 | -32.6 | 129.1* | 121.8 | 42.9
COc1ccc2oc(=Nc3ccc(C(=O)O)cc3)c(C(=O)NCc3ccco3)cc2c1 | 5.6 | 1.21 | 1.2 | 97.5 | 101.0 | 15.7
O=C(/C=C/c1cccc(Oc2ccccc2)c1)N1CCOCC1 | 2.3 | 2.61 | -42.5 | 139.2* | 101.4 | 144.9*
Cc1cc(C(=O)CSc2nnnn2C)c(C)n1CCc1ccc(F)cc1 | 7.4 | 1.63 | -3.1 | 102.8 | 100.3 | -6.1
O=C1CC2c3ccccc3C1C1C(=O)N(CCO)C(=O)C21 (configuration not stated) | 7.6 | 1.01 | -1.7 | 99.6 | 99.5 | 5.2
CN(C)/C=C/C(=O)c1ccc(Oc2ccccc2)cc1 | 11.6 | 2.23 | -42.1 | 135.3* | 94.3 | 76.2
SMILES | STAT3 blocker | NF-kB expr up | STAT1 blocker | STAT1 activator | STAT3 act | APP 5'UTR act
On1nnc2c3ccccc3c3ccccc3c21 | 3.9 | 1.04 | 4.2 | 94.2 | 99.6 | 11.0
O=C(c1cnsn1)N1CCC(CO)(Cc2cccc(F)c2)CC1 | -9.1 | . | -39.3 | 133.3* | 112.6 | 55.6
Cc1ccc(NC(=O)c2ccco2)c([N+](=O)[O-])c1 | 4.8 | . | -45.4 | 138.8* | 100.2 | 38.6
CC(C)Cc1cc(CN2CCC(CO)(Cc3cccc(C(F)(F)F)c3)CC2)[nH]n1 | 8.5 | 0.95 | 6.2 | 93.2 | 95.8 | -20.5
O=C(NCCSc1c[nH]c2ccccc12)c1c(F)cccc1F | . | 1.21 | -10.0 | 107.8 | . | -1.5
Cc1cccc2nc(CSc3ccccc3N)cn12 | 5.3 | 4.62* | -43.7 | 140.1* | 98.2 | 131.5
CN(C)C(=O)c1ccc(NC(=O)COc2ccc([N+](=O)[O-])cc2)cc1 | 2.4 | 0.81 | 0.9 | 99.0 | 99.7 | 30.8
COc1cccc(-c2noc(-c3cccs3)n2)c1 | 23.8 | 8.43* | -42.0 | 138.7* | 83.9 | 114.5
O=C(Nc1ccc(Br)cn1)c1cccc(-c2cc3ccccc3oc2=O)c1 | -8.2 | 2.11 | -48.1 | 143.7* | 106.6 | 58.9
CC1(C)CC(=O)c2sc(NC(=O)C(C)(C)C)nc2C1 | -7.9 | 1.64 | -23.1 | 120.1 | 118.8 | 29.1
Cc1nnc(NC(=O)c2cccc(F)c2)s1 | 15.5 | 1.45 | -7.6 | 106.9 | 94.1 | -3.4
CN(C)/C=C(\C=O)c1ccc(Cl)cc1Cl | 7.1 | 1.29 | 4.1 | 95.8 | 97.4 | 5.7
c1ccc(Nc2scc(-c3ccccc3)[n+]2Cc2ccco2)cc1 | -8.9 | 3.43* | -46.2 | 142.6* | 110.8 | 113.3
Brc1ccc(-c2csc(NC3=NCCCCC3)n2)cc1 | -6.0 | 1.68 | -38.1 | 134.2* | 105.7 | 36.5
Cn1c(SCc2nnc(-c3ccccc3Br)o2)nc2sc3c(c2c1=O)CCC3 | 10.5 | 4.53* | 2.1 | 99.3 | 94.8 | 5.1
CSc1nc2ccc3nc(NC(=O)c4ccccc4)sc3c2s1 | 18.3 | 1.95 | -43.3 | 139.2* | 91.7 | 17.8
Cc1ccc(C(=O)Nc2ccc3c(c2)OCCO3)o1 | 20.1 | 4.01* | -10.5 | 109.5 | 87.2 | 107.2
CC[n+]1c(/C=C2/C=C(C)CC(C)(C)C2)sc2ccc(OC)cc21 | 58.2* | 0.95 | 26.1 | 76.2 | 53.9 | -0.3
COC(=O)CNC(c1ccccc1)c1cc(Br)ccc1NS(=O)(=O)c1ccc(C)cc1 (configuration not stated) | -7.4 | 0.75 | -8.9 | 107.8 | 110.8 | -15.6
CCOC(=O)CCS(=O)(=O)c1ccc(-c2ccc(S(=O)(=O)CCC(=O)OCC)cc2)cc1 | 11.2 | 0.96 | 9.9 | 91.1 | 96.9 | -0.7
O=C(Cn1ccc([N+](=O)[O-])n1)Nc1ccccn1 | 13.7 | 1.24 | -6.8 | 105.3 | 97.7 | 9.2
Cc1nc(N2CCN(S(=O)(=O)c3ccc(F)cc3)CC2)c2c(-c3cccs3)csc2n1 | 5.8 | 0.78 | 5.3 | 94.8 | 101.6 | -7.4
O=C(CSc1nnc(-c2ccccc2Cl)o1)Nc1ccc2c(c1)OCCO2 | 3.3 | 2.23 | 1.1 | 98.2 | 99.1 | 140.9*
COc1ccc(CC(=O)OCC(=O)Nc2ccc(C(=O)Nc3ccc(OC)cc3)cc2)cc1 | 6.7 | 1.12 | -13.7 | 110.2 | 99.1 | 1.5
CCCCOc1ccc(-c2cnc3ccccc3n2)cc1 | 42.3 | 3.65* | -55.1 | 149.0* | 64.1 | .
